ChEMBL document CHEMBL1131139, “Synthesis and antibacterial activity of ketolides (6-O-methyl-3-oxoerythromycin derivatives): a new class of antibacterials highly potent against macrolide-resistant and -susceptible respiratory pathogens” (1998)
≈ marks a conversion by molar mass, not a printed value.

Experiments:
Enterococcus [1] = assay: In vitro inhibitory activity against enterococci EryRc (13); format: functional
Enterococcus [2] = assay: In vitro inhibitory activity against enterococci EryRi (19); format: functional
Escherichia coli = assay: In vitro inhibitory activity against Escherichia coli (250 UC5); format: functional
How it was run: (§1)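 Two-fold agar dilution on Mueller-Hinton agar (pH 7.4). Inoculum from overnight plate cultures suspended in Mueller-Hinton broth, adjusted to 10^9 CFU/mL, diluted 1:200 and spotted by multipoint inoculator at about 10^4 CFU/spot. Plates incubated 37 °C for 20 h. MIC taken as lowest concentration with no visible growth.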

Haemophilus influenzae [3] = assay: In vitro inhibitory activity against Haemophilus influenzae (351CB12); format: functional; how it was run: as §1
Haemophilus influenzae [4] = assay: In vitro inhibitory activity against Haemophilus influenzae (351HT3); format: functional; how it was run: as §1
Haemophilus [5] = assay: In vitro inhibitory activity against Haemophilus AmpR (37); format: functional
Haemophilus [6] = assay: In vitro inhibitory activity against Haemophilus AmpS (43); format: functional
Haemophilus influenzae [7] = assay: (§2) In Vivo evaluation for its effective dose against Haemophilus influenzae (351RD7 AmpR beta (+)); format: functional
How it was run: (§3)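 Male Charles River CD1 mice, 20-22 g, 10 per dose group, infected intraperitoneally with 0.5 mL diluted overnight broth culture (physiological buffer or 5% hog mucine) at 10-100 times the minimal lethal dose. Compound suspended in carboxymethylcellulose, 0.5 mL given orally immediately and 4 h postinfection. Survival followed 8-10 days; ED50 (unitary dose protecting 50% from death) by Litchfield-Wilcoxon probit method.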

Haemophilus influenzae [8] = assay: (§4) In Vivo evaluation for its effective dose against Haemophilus influenzae (351GR1); format: functional; how it was run: as §3
Haemophilus influenzae [9] = assay: (§5) In Vivo evaluation for its effective dose against Haemophilus influenzae (351TO19 AmpR beta (-)); format: functional; how it was run: as §3
Staphylococcus aureus [10] = assay: (§6) In Vivo evaluation for its effective dose against Staphylococcus aureus (011GO25 EryRi.; format: functional; how it was run: as §3
Staphylococcus aureus [11] = assay: (§7) In Vivo evaluation for its effective dose against Staphylococcus aureus (011UC4).; format: functional; how it was run: as §3
Streptococcus pneumoniae [12] = assay: (§8) In Vivo evaluation for its effective dose against Streptococcus pneumoniae (030Cr29 EryRc); format: functional; how it was run: as §3
Streptococcus pneumoniae [13] = assay: (§9) In Vivo evaluation for its effective dose against Streptococcus pneumoniae (030MV2 EryRc); format: functional; how it was run: as §3
Streptococcus pneumoniae [14] = assay: (§10) In Vivo evaluation for its effective dose against Streptococcus pneumoniae (030RO1 EryRi); format: functional; how it was run: as §3
Streptococcus pneumoniae [15] = assay: (§11) In Vivo evaluation for its effective dose against Streptococcus pneumoniae (030SJ1 EryRc); format: functional; how it was run: as §3
Streptococcus pneumoniae [16] = assay: (§12) In Vivo evaluation for its effective dose against Streptococcus pneumoniae (030SJ6 EryRc); format: functional; how it was run: as §3
Streptococcus pneumoniae [17] = assay: (§13) In Vivo evaluation for its effective dose against Streptococcus pneumoniae (032UC1); format: functional; how it was run: as §3
Streptococcus pyogenes [18] = assay: (§14) In Vivo evaluation for its effective dose against Streptococcus pyogenes (02A1UC1); format: functional; how it was run: as §3
[19] = In vitro inhibitory activity against Pneumococci EryRc (34); format: functional
[20] = In vitro inhibitory activity against Pneumococci PenR (65); format: functional
[21] = system: Staphylococcus epidermidis; assay: In vitro inhibitory activity against Staphylococcus epidermidis (EryRi 012GO11i); format: functional; how it was run: as §1
Streptococcus sp. [22] = assay: In vitro inhibitory activity against Streptococci EryR (27); format: functional
Streptococcus sp. [23] = assay: In vitro inhibitory activity against Streptococci EryRi (98); format: functional
Staphylococcus sp. [24] = assay: In vitro inhibitory activity against Staphylococci EryRi (65); format: functional
Staphylococcus aureus [25] = assay: In vitro inhibitory activity against Staphylococcus aureus (011UC4); format: functional; how it was run: as §1
Staphylococcus aureus [26] = assay: In vitro inhibitory activity against Staphylococcus aureus (EryRi 011GO25i); format: functional; how it was run: as §1
Streptococcus pneumoniae [27] = assay: In vitro inhibitory activity against Streptococcus pneumoniae (032UC1); format: functional; how it was run: as §1
Streptococcus pneumoniae [28] = assay: In vitro inhibitory activity against Streptococcus pneumoniae (EryRc 030SJ1); format: functional; how it was run: as §1
Streptococcus pneumoniae [29] = assay: In vitro inhibitory activity against Streptococcus pneumoniae (EryRi 030SJ5i); format: functional; how it was run: as §1
Streptococcus pyogenes [30] = assay: In vitro inhibitory activity against Streptococcus pyogenes (02A1UC1); format: functional; how it was run: as §1
Staphylococcus aureus [31] = assay: In vitro inhibitory activity against Staphylococcus aureus (EryRc 011CB20); format: functional; how it was run: as §1
Mus musculus [32] = assay: as §2; format: functional; how it was run: as §3
Mus musculus [33] = assay: as §4; format: functional; how it was run: as §3
Mus musculus [34] = assay: as §5; format: functional; how it was run: as §3
Mus musculus [35] = assay: as §6; format: functional; how it was run: as §3
Mus musculus [36] = assay: as §7; format: functional; how it was run: as §3
Mus musculus [37] = assay: as §8; format: functional; how it was run: as §3
Mus musculus [38] = assay: as §9; format: functional; how it was run: as §3
Mus musculus [39] = assay: as §10; format: functional; how it was run: as §3
Mus musculus [40] = assay: as §11; format: functional; how it was run: as §3
Mus musculus [41] = assay: as §12; format: functional; how it was run: as §3
Mus musculus [42] = assay: as §13; format: functional; how it was run: as §3
Mus musculus [43] = assay: as §14; format: functional; how it was run: as §3
Staphylococcus sp. [44] = assay: In vitro inhibitory activity against Staphylococci EryRc (13); format: functional
Streptococcus sp [45] = assay: In vitro inhibitory activity against Streptococci EryR (27)
Streptococcus sp [46] = assay: as above; remark: listed apart in the source
Streptococcus sp [47] = assay: In vitro inhibitory activity against Streptococci EryRi (98)
Streptococcus sp [48] = assay: as above; remark: listed apart in the source

CC[C@H]1OC(=O)[C@H](C)[C@@H](O[C@H]2C[C@@](C)(OC)[C@@H](O)[C@H](C)O2)[C@H](C)[C@@H](O[C@@H]2O[C@H](C)C[C@H](N(C)C)[C@H]2O)[C@](C)(O)C[C@@H](C)CN(C)[C@H](C)[C@@H](O)[C@]1(C)O [AZITHROMYCIN] showed an MIC50 (Enterococcus [1]) of 10 µg/mL (≈ 13.4 µM), an MIC90 (Enterococcus [1]) of 40 µg/mL (≈ 53.4 µM) and an MIC50 (Enterococcus [2]) of 40 µg/mL (≈ 53.4 µM). It also gave an MIC90 (Enterococcus [2]) of 40 µg/mL (≈ 53.4 µM), an MIC (Escherichia coli) of 20 µg/mL (≈ 26.7 µM) and an MIC (Haemophilus influenzae [3]) of 1.2 µg/mL (≈ 1.6 µM). For the same compound, the MIC (Haemophilus influenzae [4]) was 1.2 µg/mL (≈ 1.6 µM), the MIC50 (Haemophilus [5]) was 0.3 µg/mL (≈ 0.401 µM) and the MIC90 (Haemophilus [5]) was 1.2 µg/mL (≈ 1.6 µM). It also gave an MIC50 (Haemophilus [6]) of 0.15 µg/mL (≈ 0.2 µM), an MIC90 (Haemophilus [6]) of 1.2 µg/mL (≈ 1.6 µM) and an ED50 (Haemophilus influenzae [7]) of 117 mg/kg. The ED50 (Haemophilus influenzae [8]) was 109 mg/kg, the ED50 (Haemophilus influenzae [9]) was 368 mg/kg and the ED50 (Staphylococcus aureus [10]) was over 100 mg/kg. The ED50 (Staphylococcus aureus [11]) was 60 mg/kg, the ED50 (Streptococcus pneumoniae [12]) was over 100 mg/kg and the ED50 (Streptococcus pneumoniae [13]) was over 100 mg/kg. For the same compound, the ED50 (Streptococcus pneumoniae [14]) was over 100 mg/kg, the ED50 (Streptococcus pneumoniae [15]) was over 100 mg/kg and the ED50 (Streptococcus pneumoniae [16]) was over 100 mg/kg. It also gave an ED50 (Streptococcus pneumoniae [17]) of over 50 mg/kg, an ED50 (Streptococcus pyogenes [18]) of 16 mg/kg and an MIC50 [19] of 40 µg/mL (≈ 53.4 µM). The MIC90 [19] was 40 µg/mL (≈ 53.4 µM), the MIC50 [20] was 2.5 µg/mL (≈ 3.34 µM) and the MIC90 [20] was 40 µg/mL (≈ 53.4 µM). For the same compound, the MIC [21] was 40 µg/mL (≈ 53.4 µM), the MIC50 (Streptococcus sp. [22]) was 10 µg/mL (≈ 13.4 µM) and the MIC90 (Streptococcus sp. [22]) was 40 µg/mL (≈ 53.4 µM). The MIC50 (Streptococcus sp. [23]) was 40 µg/mL (≈ 53.4 µM), the MIC90 (Streptococcus sp. [23]) was 40 µg/mL (≈ 53.4 µM) and the MIC50 (Staphylococcus sp. [24]) was 40 µg/mL (≈ 53.4 µM). For the same compound, the MIC90 (Staphylococcus sp. [24]) was 40 µg/mL (≈ 53.4 µM), the MIC (Staphylococcus aureus [25]) was 0.3 µg/mL (≈ 0.401 µM) and the MIC (Staphylococcus aureus [26]) was 40 µg/mL (≈ 53.4 µM). For the same compound, the MIC (Streptococcus pneumoniae [27]) was 0.15 µg/mL (≈ 0.2 µM), the MIC (Streptococcus pneumoniae [28]) was 40 µg/mL (≈ 53.4 µM) and the MIC (Streptococcus pneumoniae [29]) was 40 µg/mL (≈ 53.4 µM). The MIC (Streptococcus pyogenes [30]) was 0.6 µg/mL (≈ 0.801 µM) and the MIC (Staphylococcus aureus [31]) was 40 µg/mL (≈ 53.4 µM).

For CC[C@H]1OC(=O)[C@H](C)[C@@H](O[C@H]2C[C@@](C)(OC)[C@@H](O)[C@H](C)O2)[C@H](C)[C@@H](O[C@@H]2O[C@H](C)C[C@H](N(C)C)[C@H]2O)[C@](C)(OC)C[C@@H](C)C(=O)[C@H](C)[C@@H](O)[C@]1(C)O [CLARITHROMYCIN], the MIC50 (Enterococcus [2]) was 1.2 µg/mL (≈ 1.6 µM), the MIC90 (Enterococcus [2]) was 10 µg/mL (≈ 13.4 µM) and the MIC (Escherichia coli) was 40 µg/mL (≈ 53.5 µM). The MIC (Haemophilus influenzae [3]) was 2.5 µg/mL (≈ 3.34 µM), the MIC (Haemophilus influenzae [4]) was 2.5 µg/mL (≈ 3.34 µM) and the MIC50 (Haemophilus [5]) was 2.5 µg/mL (≈ 3.34 µM). For the same compound, the MIC90 (Haemophilus [5]) was 10 µg/mL (≈ 13.4 µM), the MIC50 (Haemophilus [6]) was 1.2 µg/mL (≈ 1.6 µM) and the MIC90 (Haemophilus [6]) was 5 µg/mL (≈ 6.68 µM). It also gave an ED50 (Mus musculus [32]) of 109 mg/kg, an ED50 (Mus musculus [33]) of 346 mg/kg and an ED50 (Mus musculus [34]) of 600 mg/kg. For the same compound, the ED50 (Mus musculus [35]) was over 100 mg/kg, the ED50 (Mus musculus [36]) was 12.6 mg/kg and the ED50 (Mus musculus [37]) was over 100 mg/kg. The ED50 (Mus musculus [38]) was over 100 mg/kg, the ED50 (Mus musculus [39]) was over 100 mg/kg and the ED50 (Mus musculus [40]) was over 100 mg/kg. It also gave an ED50 (Mus musculus [41]) of over 100 mg/kg, an ED50 (Mus musculus [42]) of over 50 mg/kg and an ED50 (Mus musculus [43]) of 16 mg/kg. The MIC50 [19] was 40 µg/mL (≈ 53.5 µM), the MIC90 [19] was 40 µg/mL (≈ 53.5 µM) and the MIC50 [20] was 0.3 µg/mL (≈ 0.401 µM). It also gave an MIC90 [20] of 40 µg/mL (≈ 53.5 µM), an MIC [21] of 40 µg/mL (≈ 53.5 µM) and an MIC50 (Staphylococcus sp. [24]) of 40 µg/mL (≈ 53.5 µM). It also gave an MIC90 (Staphylococcus sp. [24]) of 40 µg/mL (≈ 53.5 µM), an MIC (Staphylococcus aureus [25]) of 0.3 µg/mL (≈ 0.401 µM) and an MIC (Staphylococcus aureus [26]) of 40 µg/mL (≈ 53.5 µM). For the same compound, the MIC (Streptococcus pneumoniae [27]) was 0.04 µg/mL (≈ 0.0535 µM), the MIC (Streptococcus pneumoniae [28]) was 40 µg/mL (≈ 53.5 µM) and the MIC (Streptococcus pneumoniae [29]) was 40 µg/mL (≈ 53.5 µM). It also gave an MIC (Streptococcus pyogenes [30]) of 0.08 µg/mL (≈ 0.107 µM), an MIC50 (Staphylococcus sp. [44]) of 40 µg/mL (≈ 53.5 µM) and an MIC90 (Staphylococcus sp. [44]) of 40 µg/mL (≈ 53.5 µM). It also gave an MIC (Staphylococcus aureus [31]) of 40 µg/mL (≈ 53.5 µM), an MIC50 (Streptococcus sp [45]) of 1.2 µg/mL (≈ 1.6 µM) and an MIC90 (Streptococcus sp [46]) of 40 µg/mL (≈ 53.5 µM). For the same compound, the MIC50 (Streptococcus sp [47]) was 40 µg/mL (≈ 53.5 µM) and the MIC90 (Streptococcus sp [48]) was 40 µg/mL (≈ 53.5 µM).
